Article PMC3962999 (The Biochemical journal, 2011)
Where “and” joins values, the source holds several entries; their conditions need not be identical. Equal values may be shown once. Read-outs that look alike come from different tables or passages of the source.

Experiments:
[1] = biological target: T1, phosphatase-like domain of PPIP5K1 (PBD1) (Homo sapiens, UniProt Q6PFW1); assay: Phosphatase assay with phosphatase-like domain of PPIP5K1; assay type: biochemical; conditions: for hydrolysis of inositol phosphate: up to 15 h at 37 °C, trace 3H-labelled material (InsP6 also 1 μM)
T1 sequence (Q6PFW1 382-917): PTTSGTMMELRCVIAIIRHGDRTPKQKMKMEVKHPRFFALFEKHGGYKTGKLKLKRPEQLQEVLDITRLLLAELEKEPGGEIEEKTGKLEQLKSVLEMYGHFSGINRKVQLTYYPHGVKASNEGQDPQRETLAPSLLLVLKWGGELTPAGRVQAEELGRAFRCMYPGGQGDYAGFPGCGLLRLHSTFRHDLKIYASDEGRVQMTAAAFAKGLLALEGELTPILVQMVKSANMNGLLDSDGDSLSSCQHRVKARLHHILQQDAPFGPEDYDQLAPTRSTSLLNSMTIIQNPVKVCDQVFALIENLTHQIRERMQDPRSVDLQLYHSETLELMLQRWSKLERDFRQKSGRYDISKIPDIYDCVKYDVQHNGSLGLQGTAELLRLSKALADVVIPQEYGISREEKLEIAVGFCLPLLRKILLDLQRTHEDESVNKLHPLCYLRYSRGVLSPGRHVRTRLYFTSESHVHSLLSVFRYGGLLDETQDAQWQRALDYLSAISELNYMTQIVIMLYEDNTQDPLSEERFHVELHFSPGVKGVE
Outline: (§1)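 Enzyme and 50 mM p-nitrophenyl phosphate were incubated at 37 °C in EDTA-free phosphatase buffer: 5 mM Hepes pH 7.2, 100 mM KCl, 2 mM MgCl₂, 0.5 mg/ml BSA. Reactions were stopped with 1 M NaOH, and p-nitrophenol accumulation was read as absorbance. Phosphatase-like domains were His-tagged constructs made in E. coli with pGro7 chaperones, purified by Ni-NTA then SP cation exchange. hMIPP was recombinant.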

[2] = biological target: T2, phosphatase-like domain of PPIP5K2 (PBD2) (Homo sapiens, UniProt O43314); assay: Phosphatase assay with phosphatase-like domain of PPIP5K2; assay type: biochemical; conditions: for hydrolysis of inositol phosphate: results not shown
T2 sequence (O43314 371-901 isoform O43314-2): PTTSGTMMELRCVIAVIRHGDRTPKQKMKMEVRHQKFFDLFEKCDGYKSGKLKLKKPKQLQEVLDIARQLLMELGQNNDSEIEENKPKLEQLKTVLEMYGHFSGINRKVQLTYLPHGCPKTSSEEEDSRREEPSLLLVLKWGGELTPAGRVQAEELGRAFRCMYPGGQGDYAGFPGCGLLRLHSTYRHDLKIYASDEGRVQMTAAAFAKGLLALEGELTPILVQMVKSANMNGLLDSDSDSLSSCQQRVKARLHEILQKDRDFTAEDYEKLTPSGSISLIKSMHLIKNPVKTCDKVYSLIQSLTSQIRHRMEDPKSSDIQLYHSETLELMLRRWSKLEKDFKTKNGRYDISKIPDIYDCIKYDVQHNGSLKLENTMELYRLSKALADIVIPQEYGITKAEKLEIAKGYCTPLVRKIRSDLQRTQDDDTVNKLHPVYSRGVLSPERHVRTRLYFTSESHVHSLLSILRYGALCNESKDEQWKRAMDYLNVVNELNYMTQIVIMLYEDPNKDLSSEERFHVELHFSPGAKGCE
Outline: as §1

PPIP5K1 kinase domain [3] = biological target: T3, PPIP5K1 kinase domain (Homo sapiens, UniProt Q6PFW1); assay: Kinase assay with PPIP5K1 kinase domain; assay type: biochemical; conditions: ratio of kcat/Km, this study
T3 sequence (Q6PFW1 1-387 limits assumed): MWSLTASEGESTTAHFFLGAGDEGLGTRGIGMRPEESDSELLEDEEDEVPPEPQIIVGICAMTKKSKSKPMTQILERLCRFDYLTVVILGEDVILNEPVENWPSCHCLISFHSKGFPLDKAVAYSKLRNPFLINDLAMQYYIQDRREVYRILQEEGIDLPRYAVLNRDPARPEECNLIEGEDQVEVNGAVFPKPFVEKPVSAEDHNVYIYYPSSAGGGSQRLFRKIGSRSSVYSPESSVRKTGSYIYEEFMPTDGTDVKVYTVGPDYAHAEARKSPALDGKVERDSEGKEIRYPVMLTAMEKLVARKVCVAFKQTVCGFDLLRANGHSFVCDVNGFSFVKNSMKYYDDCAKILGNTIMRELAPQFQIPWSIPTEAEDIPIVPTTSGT

PPIP5K1 kinase domain [4] = biological target: T3, PPIP5K1 kinase domain; conditions: cited from earlier work
[5] = test system: full-length recombinant human PPIP5K1; conditions: in vitro; cited from earlier work
PBD2 = biological target: T4, PBD2 (Homo sapiens, UniProt O43314); assay: PEG precipitation [3H]InsP6 binding assay
T4 sequence (O43314 371-901 isoform O43314-2): T2 sequence (O43314 371-901 isoform O43314-2)
Outline: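 PBD2 (32 μg) was incubated 20 min at 4 °C in 25 mM Hepes pH 7.2 containing 5 mg/ml γ-globulin, 100 mM KCl, 1 mM EDTA and 1 mM DTT. Each tube held ~15000 d.p.m. [³H]InsP₆ plus increasing unlabelled InsP₆ or C₈-PtdIns(3,4,5)P₃. Ice-cold 30 % PEG was added, samples were held 10 min at 0–4 °C and centrifuged at 10 000 g. Washed pellets were counted, and Kd and Bmax came from the saturation binding plot.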

NIH 3T3 cells = assay: Confocal immunofluorescence of FLAG-PPIP5K1 translocation to the plasma membrane; assay type: cell-based
Outline: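 NIH 3T3 cells on glass-bottom dishes were transfected 24 h after seeding with full-length FLAG-tagged human PPIP5K1 (Lipofectamine 2000). The next day they were serum-starved 3 h, then given PDGF. Cells were fixed in 3 % paraformaldehyde/4 % sucrose (15 min, 23 °C), permeabilized with 0.2 % Triton X-100, and blocked. Staining used anti-FLAG (2 h, 37 °C), Alexa 488 secondary and DAPI. Confocal ×63 line intensity profiles gave plasma membrane/cytoplasm pixel intensity ratios.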

GRP-1 PH domain [6] = biological target: T5, GRP-1 PH domain (Mus musculus, UniProt O08967); assay: SPR equilibrium binding to immobilized lipid vesicles, GRP-1 PH domain
T5 sequence (O08967 264-380 limits assumed): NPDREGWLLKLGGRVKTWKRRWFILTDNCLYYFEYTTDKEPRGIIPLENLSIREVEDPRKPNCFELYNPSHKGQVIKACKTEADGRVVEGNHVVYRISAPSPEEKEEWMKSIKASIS
Outline: (§2)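 Large unilamellar vesicles (PtdCho/PtdE/test phosphoinositide 77:20:3) were captured on an L1 chip to 5000 RU. Signals were corrected against phosphoinositide-free vesicles. Kd came from nonlinear fitting of Req = Rmax/(1+Kd/C). Concentrations were: GRP-1 PH domain 2.5–125 nM; PBD1 on PtdIns(3,4,5)P₃ 5–150 nM; bisphosphate vesicles 75–1900 nM.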

PBD1 (PPIP5K1) = biological target: T6, PBD1 (PPIP5K1) (Homo sapiens, UniProt Q6PFW1); assay: SPR equilibrium binding to immobilized lipid vesicles, PBD1; conditions: for binding to PBD1: SPR, in words
T6 sequence (Q6PFW1 382-917): T1 sequence (Q6PFW1 382-917)
Outline: as §2

PBD2 (PPIP5K2) = biological target: T7, PBD2 (PPIP5K2) (Homo sapiens, UniProt O43314); assay: SPR equilibrium binding to immobilized lipid vesicles, PBD2; conditions: for binding to PBD2: SPR, in words
T7 sequence (O43314 371-901 isoform O43314-2): T2 sequence (O43314 371-901 isoform O43314-2)
Outline: as §2

GRP-1 PH domain [7] = biological target: T5, GRP-1 PH domain; conditions: read-out: Kd, values published by others; same technique; cited from earlier work
hMIPP = biological target: T8, hMIPP (Homo sapiens, UniProt Q9UNW1); assay: Hydrolysis of p-nitrophenyl phosphate by hMIPP; assay type: biochemical; conditions: 50 mM p-nitrophenyl phosphate, 90 ug hMIPP
T8 sequence (Q9UNW1 31-487): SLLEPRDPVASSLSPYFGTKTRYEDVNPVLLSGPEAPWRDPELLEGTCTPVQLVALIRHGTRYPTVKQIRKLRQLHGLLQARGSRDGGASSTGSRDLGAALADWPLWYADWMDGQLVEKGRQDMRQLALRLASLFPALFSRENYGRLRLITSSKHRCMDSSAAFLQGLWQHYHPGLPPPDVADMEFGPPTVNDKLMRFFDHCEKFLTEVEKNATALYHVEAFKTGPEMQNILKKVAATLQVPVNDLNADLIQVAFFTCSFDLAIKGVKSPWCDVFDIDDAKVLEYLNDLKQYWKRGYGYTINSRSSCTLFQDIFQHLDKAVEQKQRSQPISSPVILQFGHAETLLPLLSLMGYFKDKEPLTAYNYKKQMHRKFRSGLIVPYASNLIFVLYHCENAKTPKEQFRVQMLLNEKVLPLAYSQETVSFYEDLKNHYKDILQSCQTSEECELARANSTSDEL
Outline: as §1

[8] = Stability of InsP8 through acid-quench, neutralization and HPLC; assay type: physicochemical; conditions: HPLC-purified [3H]InsP8

## O=P(O)(O)OC1[C@@H](OP(=O)(O)O)[C@@H](OP(=O)(O)O)C(OP(=O)(O)OP(=O)(O)O)[C@H](OP(=O)(O)O)[C@H]1OP(=O)(O)O (some centres unmarked) [1/3-PP-InsP5]
[1]
  hydrolysis of inositol phosphate: none of these polyphosphates were hydrolysed
[2]
  hydrolysis of inositol phosphate: Identical results

## O=P(O)(O)OC1[C@@H](OP(=O)(O)O)[C@H](OP(=O)(O)O)C(OP(=O)(O)OP(=O)(O)O)[C@H](OP(=O)(O)O)[C@H]1OP(=O)(O)O (some centres unmarked) [5-PP-InsP5]
PPIP5K1 kinase domain [3]
  catalytic preference for 5-PP-InsP5 over InsP6: 80 fold
[1]
  hydrolysis of inositol phosphate: none of these polyphosphates were hydrolysed
[2]
  hydrolysis of inositol phosphate: Identical results
PPIP5K1 kinase domain [4]
  catalytic specificity for 5-PP-InsP5 relative to InsP6: 2.5 fold
[5]
  dephosphorylation by full-length PPIP5K1: does not de-phosphorylate

## CCCCCCCC(=O)OC[C@H](COP(=O)(O)OC1[C@H](O)[C@H](OP(=O)(O)O)C(OP(=O)(O)O)[C@H](OP(=O)(O)O)[C@H]1O)OC(=O)CCCCCCC (some centres unmarked) [C8 soluble analogue of PtdIns(3,4,5)P3, C8-PtdIns(3,4,5)P3, reference compound]
[1]; PBD1 35 μg/ml, 24 h at 37 °C, 1 mM lipid
  hydrolysis of the lipid (phosphate release): unable to detect any hydrolysis
PBD2; PEG-precipitation assay
  potency relative to InsP6 at displacing [3H]InsP6: 2- to 3 fold

## O=P(O)(O)OC1[C@@H](OP(=O)(O)O)[C@H](OP(=O)(O)O)C(O)[C@H](OP(=O)(O)O)[C@H]1OP(=O)(O)O (some centres unmarked) [Ins(1,3,4,5,6)P5]
[5]
  dephosphorylation by full-length PPIP5K1: does not de-phosphorylate

## O=P(O)(O)O[C@H]1[C@H](OP(=O)(O)O)[C@@H](OP(=O)(O)O)[C@H](OP(=O)(O)O)[C@@H](OP(=O)(O)O)[C@H]1OP(=O)(O)O [InsP6]
[1]
  hydrolysis of inositol phosphate: none of these polyphosphates were hydrolysed
[2]
  hydrolysis of inositol phosphate: Identical results
PBD2; InsP6 binding to PBD2
  Bmax: 0.6 mol/mol of protein
PBD2; saturation binding plot, 4 °C
  Kd: 600 nM and 570 nM
[5]
  dephosphorylation by full-length PPIP5K1: does not de-phosphorylate

## O=c1cc(N2CCOCC2)oc2c(-c3ccccc3)cccc12 [LY294002, reference compound]
NIH 3T3 cells; 15 min pre-treatment with 100 μM LY294002 before 50 ng/ml PDGF for 5 min
  PDGF-induced translocation of PPIP5K1: largely prevented

## CCCCC/C=C\C/C=C\C/C=C\C/C=C\CCCC(=O)O[C@H](COC(=O)CCCCCCCCCCCCCCCCC)COP(=O)(O)O[C@H]1[C@H](O)[C@@H](OP(=O)(O)O)[C@H](OP(=O)(O)O)[C@@H](OP(=O)(O)O)[C@H]1O [PtdIns(3,4,5)P3]
GRP-1 PH domain [6]
  Kd: 59 nM
PBD1 (PPIP5K1)
  Kd: 96 nM
PBD2 (PPIP5K2)
  Kd: 705 nM
GRP-1 PH domain [7]
  Kd: 28 to 170 nM

## O=P(O)(O)OC1C(OP(=O)(O)O)C(OP(=O)(O)OP(=O)(O)O)C(OP(=O)(O)O)C(OP(=O)(O)OP(=O)(O)O)C1OP(=O)(O)O (centres unmarked) [[PP]2-InsP4, 1/3,5-[PP]2-InsP4]
[1]
  hydrolysis of inositol phosphate: none of these polyphosphates were hydrolysed
[2]
  hydrolysis of inositol phosphate: Identical results
[5]
  dephosphorylation by full-length PPIP5K1: does not de-phosphorylate

## O=[N+]([O-])c1ccc(OP(=O)(O)O)cc1 [p-nitrophenyl phosphate, reference compound]
[1]; 50 mM p-nitrophenyl phosphate, 90 μg PBD1
  hydrolysis of p-nitrophenyl phosphate: no activity
[2]; 50 mM p-nitrophenyl phosphate, 90 μg PBD2
  hydrolysis of p-nitrophenyl phosphate: no activity
hMIPP
  rate of p-nitrophenyl phosphate hydrolysis: approx. 10 nM/mg of protein per min

## InsP8
[1]
  hydrolysis of inositol phosphate: none of these polyphosphates were hydrolysed
[2]
  hydrolysis of inositol phosphate: Identical results
[8]
  dephosphorylation after acid-quench, neutralization and HPLC: did not detect any dephosphorylation
  recovery after acid-quench, neutralization and HPLC: > 85%

## PDGF
NIH 3T3 cells; 50 ng/ml PDGF, 5 min
  proportion of PPIP5K1 at the plasma membrane: significant increase

## Ptd3P
PBD1 (PPIP5K1)
  binding to PBD1: did not bind
PBD2 (PPIP5K2)
  binding to PBD2: did not bind

## Ptd4P
PBD1 (PPIP5K1)
  binding to PBD1: did not bind
PBD2 (PPIP5K2)
  binding to PBD2: did not bind

## Ptd5P
PBD1 (PPIP5K1)
  binding to PBD1: did not bind
PBD2 (PPIP5K2)
  binding to PBD2: did not bind

## PtdIns(3,4)P2
PBD1 (PPIP5K1); PBD1
  affinity relative to PtdIns(3,4,5)P3 (fold lower): approx. 6 fold
PBD1 (PPIP5K1)
  binding to PBD1: significantly weaker ligands

## PtdIns(3,5)P2
PBD1 (PPIP5K1)
  binding to PBD1: no significant binding
PBD2 (PPIP5K2)
  binding to PBD2: did not bind
